Published values of several laboratories.
Each line is one published result; the experiments were not run side by side.
Cell line: HT-29
Effect on: cell growth or viability

| Structure (SMILES) | assay | setting | inhibition [%] |
| --- | --- | --- | --- |
| COc1ccc(C(=O)/C=C/c2cccc(Cl)c2Cl)cc1S(N)(=O)=O | SRB | 10 µM | 106 |
| O=C1Nc2ccccc2/C1=N/NC(=O)c1cc2ccccc2[nH]1 | – | 30 µM | 75.4 |
| COc1ccc(C2=Nn3c(NN=C4C(=O)Nc5ccc(Cl)cc54)nnc3SC2)cc1 | SRB | 10 µM | 27 |
| O=C1Nc2ccc(Cl)cc2/C1=N/NC(=O)c1cc2ccccc2[nH]1 | – | 30 µM | 29.4 |
| COc1ccc(C(=O)/C=C/c2cccc3ccccc23)cc1S(N)(=O)=O | SRB | 10 µM | 140 |
| Cn1c(=O)c(NN=C2C(=O)Nc3ccc(Br)cc32)nc2ccccc21 | – | 30 µM | 49.4 |
| COc1ccc(C(=O)/C=C/c2ccc(Cl)c(Cl)c2)cc1S(N)(=O)=O | SRB | 10 µM | 150 |
| COc1cc2ncnc(NN=C3C(=O)Nc4ccc(C)cc43)c2cc1OC | – | 30 µM | 49.3 |
| CCN(CC)CCNC(=O)c1c(C)[nH]c(/C=C2\C(=O)Nc3ccc(F)cc32)c1C | – | 30 µM | 59.5 |
| COc1ccc2c(c1)C(=NNc1nc(-c3ccc(OC)c(OC)c3)nc3ccccc13)C(=O)N2 | – | 30 µM | 6.2 |
| COc1ccc(C(=O)/C=C/c2ccc3ccccc3c2)cc1S(N)(=O)=O | SRB | 10 µM | 126 |
| COc1cc2ncnc(NN=C3C(=O)Nc4ccccc43)c2cc1OC | – | 30 µM | 38.7 |
| CN1C(=O)/C(=N\NC(=O)c2cc3ccccc3[nH]2)c2cc(Cl)ccc21 | – | 30 µM | 92.4 |
| COc1cc2ncnc(NN=C3C(=O)Nc4ccc(Br)cc43)c2cc1OC | – | 10 µM | 18.6 |
| COc1ccc(C(=O)/C=C/c2ccc3c(c2)OCCO3)cc1S(N)(=O)=O | SRB | 10 µM | 67 |
| O=C(N/N=C1\C(=O)N(c2ccccc2)c2ccccc21)c1cc2ccccc2[nH]1 | – | 30 µM | 97 |
| COc1ccc(-c2nc(NN=C3C(=O)Nc4ccc(F)cc43)c3ccccc3n2)cc1OC | – | 30 µM | 9.6 |
| COc1ccc(C2=Nn3c(NN=C4C(=O)Nc5ccc(OC)cc54)nnc3SC2)cc1 | SRB | 10 µM | 24 |
| CN1C(=O)/C(=N\NC(=O)c2cc3ccccc3[nH]2)c2cc(Br)ccc21 | – | 30 µM | 95.2 |
| COc1ccc(C(=O)/C=C/c2cccc(Cl)c2)cc1S(N)(=O)=O | SRB | 10 µM | 99 |
